{"source": "paper PMC4124904", "about": "(British journal of haematology, 2010)", "key": {"[1]": {"assay": "Pharmacokinetic analysis of idarubicin in plasma", "assay_type": "in vivo, human", "conditions": "for Cmax: iv, Maximum idarubicin plasma concentration (cmax), schedule A"}, "[2]": {"test_system": "patients with relapsed or refractory leukaemia", "assay": "Phase I safety and tolerability: adverse events, DLT, MTD", "assay_type": "in vivo, human", "conditions": "Schedule B: for 3 days, with idarubicin 12 mg/m^2/d IV for 3 days"}, "[3]": {"assay": "Pharmacokinetic analysis of vorinostat and two metabolites", "assay_type": "in vivo, human", "conditions": "for Tmax / Cmax: human, serum", "in_short": "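Relapsed/refractory leukaemia patients self-dosed oral HDAC inhibitor TID for 14 days (arm A) or 3 days (arm B), 3+3 escalation from 100 mg, with anthracycline 12 mg/m2 IV over 30 min on days 1–3. Blood clotted 20–30 min at 4°C, spun 2,000 × g 15 min at 4°C, serum stored at -70°C. […] Dosing times unrecorded, so only Cmax and Tmax were derived.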"}, "[4]": {"test_system": "histone-H3 acetylation in PBMCs", "assay": "Histone-H3 acetylation in PBMCs", "assay_type": "in vivo, human"}, "TOP2A mRNA": {"test_system": "TOP2A mRNA", "assay": "Real-time PCR of TOP2A mRNA expression in PBMCs", "assay_type": "in vivo, human"}, "[5]": {"test_system": "patients with refractory cutaneous T cell lymphoma (CTCL)", "conditions": "et al 2007, cited from earlier work"}}}
{"smiles": "CC(=O)[C@]1(O)Cc2c(O)c3c(c(O)c2[C@@H](O[C@H]2C[C@H](N)[C@H](O)[C@H](C)O2)C1)C(=O)c1ccccc1C3=O", "note": "[idarubicin]", "values": [{"measurement": "half-life", "setting": "[1]; human, plasma, intravenous", "result": "~11", "unit": "h"}, {"measurement": "Cmax", "setting": "[1]; human, plasma, mean, idarubicin 30-min intravenous infusion", "result": 66.1, "unit": "ng/mL"}, {"measurement": "Cmax", "setting": "[1]; human, plasma, range, idarubicin 30-min intravenous infusion", "result": "19.5 to 139", "unit": "ng/mL"}, {"measurement": "Idarubicin peak plasma concentration, mean", "setting": "[1]; schedule B, idarubicin 30-min intravenous infusion", "result": 55.4, "unit": "ng/mL"}]}
{"smiles": "O=C(CCCCCCC(=O)Nc1ccccc1)NO", "note": "[vorinostat]", "values": [{"measurement": "Maximum tolerated dose (MTD) of vorinostat", "setting": "[2]", "result": 400, "unit": "mg TID"}, {"measurement": "Plasma concentrations achieved", "setting": "[3]; TID dosing for 3 days, dose levels of 400 mg and 500 mg", "result": "> 2000", "unit": "nM"}, {"measurement": "Tmax", "setting": "[3]; oral", "result": "1 to 3", "unit": "h"}, {"measurement": "Cmax", "setting": "[3]; oral, Median Cmax for vorinostat, non-responders", "result": 800, "unit": "nM"}, {"measurement": "Tmax", "setting": "[3]; po, 100 mg", "result": 2.5, "unit": "h"}, {"measurement": "Cmax", "setting": "[3]; po, 100 mg, Vorinostat Mean Cmax, vorinostat 100 mg TID for 3 days oral, with idarubicin, N=3", "result": 688, "unit": "nM"}, {"measurement": "Cmax", "setting": "[3]; po, 100 mg, Vorinostat Median Cmax (Range), vorinostat 100 mg TID for 3 days oral, with idarubicin, N=3", "result": 331, "unit": "nM"}, {"measurement": "Cmax", "setting": "[3]; po, 200 mg, Vorinostat Mean Cmax, vorinostat 200 mg TID for 3 days oral, with idarubicin, N=3", "result": 522, "unit": "nM"}, {"measurement": "Cmax", "setting": "[3]; po, 200 mg, Vorinostat Median Cmax (Range), vorinostat 200 mg TID for 3 days oral, with idarubicin, N=3", "result": 443, "unit": "nM"}, {"measurement": "Tmax", "setting": "[3]; po, 300 mg", "result": 2.5, "unit": "h"}, {"measurement": "Tmax", "setting": "[3]; po, 400 mg", "result": 2.25, "unit": "h"}, {"measurement": "Vorinostat Median Tmax", "setting": "[3]; vorinostat 100 mg TID for 3 days oral, with idarubicin, N=3", "result": 2, "unit": "h"}, {"measurement": "Vorinostat Median Tmax", "setting": "[3]; vorinostat 200 mg TID for 3 days oral, with idarubicin, N=3", "result": 1, "unit": "h"}, {"measurement": "Vorinostat Median Tmax", "setting": "[3]; vorinostat 500 mg TID for 3 days oral, with idarubicin, N=5", "result": 3, "unit": "h"}, {"measurement": "Patients with detectable histone acetylation at day 21", "setting": "[4]; 3-day schedule of vorinostat", "result": 50, "unit": "%"}, {"measurement": "Patient samples with increased histone-H3 acetylation", "setting": "[4]; 15 of 33 available patient samples, both schedules", "result": 46, "unit": "%"}, {"measurement": "Patients with increased histone-H3 acetylation", "setting": "[4]; schedule A", "result": "5/11"}, {"measurement": "Patients with increased histone-H3 acetylation", "setting": "[4]; schedule B", "result": "10/22"}, {"measurement": "Change of TOP2A mRNA levels relative to pretreatment", "setting": "TOP2A mRNA; schedule A, day 1 to day 21, p=0.016, Wilcoxon signed rank test", "result": "downregulation"}, {"measurement": "Change of TOP2A mRNA levels relative to pretreatment", "setting": "TOP2A mRNA; schedule B, by day 3 of therapy, p=0.168, Wilcoxon, returned to baseline later", "result": "trend towards downregulation"}, {"measurement": "Response rate", "setting": "[5]; Phase II, 3 different schedules, refractory CTCL, ref Duvic", "result": 24, "unit": "%"}, {"measurement": "Objective response rate", "setting": "[5]; second Phase II trial, progressive or refractory CTCL, ref Olsen", "result": 30, "unit": "%"}]}
